Screens: PubChem, The Scripps Research Institute Molecular Screening Center
The list is not random: actives were taken first. Their share in the collection is about 1.6%.
IMP-1 inh = blocks Pseudomonas aeruginosa IMP-1 metallo-beta-lactamase; purified IMP-1, nitrocefin hydrolysis, epi-absorbance fluorescence; inhibition, % at 5.6 µM; 290,000 tested, 0.45% active; AID 1556;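 active = inhibition above the mean plus 3 SD of all compounds in the same screening run, cut at about 4.5% in these data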
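System – purified recombinant IMP-1 beta-lactamase · Input – IMP-1 dispensed at 0.2 nM · Timing – 15 min preincubation plus 25 min reaction at 25 °C · Signal – Epi-absorbance fluorescence, 480 nm excitation, 530 nm emission · Measure – percent IMP-1 inhibition derived from blank-referenced optical density · Controls – Enzyme-plus-DMSO low control, enzyme-free DMSO high control · Replication – singlicate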
VIM-2 inhibitor = inhibitors of Pseudomonas aeruginosa VIM-2 metallo-beta-lactamase; purified VIM-2, nitrocefin hydrolysis, epi-absorbance fluorescence; inhibition, % at 5.6 µM; 290,000 tested, 0.89% active; AID 1527;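 active = inhibition above the mean of all tested compounds plus 3 SD, cutoff set per screening run, cut at about 7.5% in these data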;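 note: red hydrolysis product quenches plate fluorescence so inhibitors raise well fluorescence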
core dimer inh = HCV core protein dimerization inhibition | TR-FRET GST/Flag-core106 dimerization, 1536-well | inhibition, % at 5 µM | 300,000 tested, 0.33% active | AID 1899;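 active = inhibition above the mean of all tested compounds plus 3 SD, set per screening campaign, cut at about 45% in these data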
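assay system = GST-tagged and Flag-tagged HCV core protein residues 1-106 | controls = unlabelled core106 and no-GST-core106 wells | incubation = compound-protein-antibody incubation 4 h at 22.5 °C | probe or stimulus = Eu donor and XL665 acceptor anti-tag antibodies | read-out = % inhibition based on acceptor/donor emission ratio | signal = TR-FRET 671 and 617 nm emission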
DNA FID counter = counter-screen for HCV NS3 helicase inhibitors: DNA intercalator displacement; DNA fluorescent intercalator displacement, fluorescence; 290,000 tested, 0.17% active; inhibition, % at 7.9 µM; AID 1845; in the data active = inhibition above about 37%;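 note: higher means more ethidium bromide displaced from hairpin DNA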
VIM-2 confirm = VIM-2 inhibition, confirmation assay. shares compounds with IMP-1 inh. purified VIM-2 enzyme, nitrocefin absorbance. inhibition, % at 5.6 µM. 200 tested, 73% active; in the data active = inhibition above about 8%
TEM-1 counter = blocks E. coli TEM-1 beta-lactamase, VIM-2 IMP-1 counter-screen | nitrocefin absorbance inhibition | shares compounds with IMP-1 inh | 200 tested, 50% active | inhibition, % at 5.6 µM; in the data active = inhibition above about 0.66%
Target sequence (P62593 whole entry, looked up): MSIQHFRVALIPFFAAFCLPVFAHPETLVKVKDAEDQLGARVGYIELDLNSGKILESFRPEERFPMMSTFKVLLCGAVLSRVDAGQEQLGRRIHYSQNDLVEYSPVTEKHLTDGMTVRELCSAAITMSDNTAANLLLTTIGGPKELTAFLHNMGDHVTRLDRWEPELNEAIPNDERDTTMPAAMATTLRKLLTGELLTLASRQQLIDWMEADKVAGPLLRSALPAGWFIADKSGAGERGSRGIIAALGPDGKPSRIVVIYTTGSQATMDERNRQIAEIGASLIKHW
IMP-1 inh conf = confirmation of P. aeruginosa IMP-1 metallo-beta-lactamase inhibitors; shares compounds with IMP-1 inh; AID 2189; 200 tested, 60% active; inhibition, % at 5.6 µM; purified IMP-1 enzyme, absorbance substrate hydrolysis; in the data active = inhibition above about 4.9%
Large screens that a line does not name were inactive (follow-up assays come after a bar, where shown).

O=C(Nc1nc(-c2ccccc2)cs1)C1CCCN(S(=O)(=O)c2ccccc2)C1 (configuration not stated)	none
COc1ccc(-c2cc(=O)oc3c(C)c(OCC(=O)NCCCn4ccnc4)ccc23)cc1	IMP-1 inh 38, VIM-2 inhibitor 19 | VIM-2 confirm 26 | TEM-1 counter inactive | IMP-1 inh conf 32
CCN1C(=O)CC(NCc2ccc3c(c2)OCO3)C1=O (configuration not stated)	none
CC(C)(C)n1nnnc1C(c1ccc(C#N)cc1)N1CCCC2(CCCCC2)C1 (configuration not stated)	none
O=C(CSc1nnc(-c2ccc(O)cc2)n1-c1ccccc1)CC(=O)Nc1ccccc1	IMP-1 inh 7.9, VIM-2 inhibitor 15.9 | VIM-2 confirm inactive | TEM-1 counter inactive | IMP-1 inh conf inactive
CN(C)C(=O)/C(=C/c1ccc(-c2cccc([N+](=O)[O-])c2)o1)NC(=O)c1ccccc1	none
O=C(COC(=O)C1CC2CCCC(C1)C2=O)NC(=O)c1ccc(OC(F)F)cc1 (configuration not stated)	none
CC(OC(=O)c1c2c(nc3ccccc13)/C(=C\c1ccc3c(c1)OCO3)CCC2)C(=O)Nc1ccc(S(N)(=O)=O)cc1 (configuration not stated)	IMP-1 inh 13.5, VIM-2 inhibitor 17.6 (no result: core dimer inh) | VIM-2 confirm 14.8 | TEM-1 counter 28.6 | IMP-1 inh conf 10.4
Cc1onc(-c2ccccc2)c1C(=O)Nc1sc2c(c1C#N)CCC2	none
CC1CCN(C(=O)CSc2nnc(CNC(=O)COc3ccc(Cl)cc3)o2)CC1	IMP-1 inh 35.3 | VIM-2 confirm inactive | TEM-1 counter inactive | IMP-1 inh conf inactive
O=C(c1ncc[nH]1)c1ccco1	none
C=CC#CC[N+]1(CC#Cc2ccccc2)CCOCC1	IMP-1 inh 20, VIM-2 inhibitor 20 (no result: core dimer inh) | VIM-2 confirm 34 | TEM-1 counter inactive | IMP-1 inh conf inactive
O=C(c1ccccc1F)N1CCN(c2ccc([N+](=O)[O-])c3cccnc23)CC1	none
CCN(CC)C(=N)/C(C#N)=N/Nc1ccccc1	none
COc1ccc(-c2occ(C(=O)O)c2C(=O)O)cc1	IMP-1 inh 25.8, VIM-2 inhibitor 10.2 | VIM-2 confirm 18.2 | TEM-1 counter inactive | IMP-1 inh conf 22.4
c1nc(NCCN2CCOCC2)c2sc3nc(N4CCOCC4)c4c(c3c2n1)CCC4	IMP-1 inh 7.6, VIM-2 inhibitor 9.5 | VIM-2 confirm 15.9 | TEM-1 counter inactive | IMP-1 inh conf inactive
CCN(c1ccccc1)S(=O)(=O)c1cc(NC(=O)CSc2n[nH]c(=O)[nH]c2=O)ccc1Cl	none
